Source: ChEMBL document CHEMBL2331542, “Synthesis and in vitro antibacterial activity of quinolone/naphthyridone derivatives containing 3-alkoxyimino-4-(methyl)aminopiperidine scaffolds” (2013)
Values after ≈ are worked out from the molar mass of the structure shown.

How the values were obtained:
Assay type in all cases: functional
[1] = tested on: Staphylococcus aureus; test: Antibacterial activity against Staphylococcus aureus […]
Summary of the method: (§1)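 MIC determined in vitro by a standard technique and defined as the lowest compound concentration giving complete inhibition of bacterial growth. The Gram-positive and Gram-negative panels were tested alongside gemifloxacin, levofloxacin and ciprofloxacin reference drugs.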

[2] = tested on: Streptococcus pneumoniae; test: Antibacterial activity against Streptococcus pneumoniae isolate 12-2; summary of the method: as §1
[3] = tested on: Staphylococcus epidermidis; test: Antibacterial activity against methicillin-sensitive Staphylococcus epidermidis isolate 12-1; summary of the method: as §1
[4] = tested on: Streptococcus pneumoniae; test: Antibacterial activity against Streptococcus pneumoniae isolate 12-5; summary of the method: as §1
[5] = tested on: Staphylococcus epidermidis; test: Antibacterial activity against methicillin-resistant Staphylococcus epidermidis isolate 12-33
Summary of the method: (§2)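 MIC determined in vitro by standard techniques, defined as the lowest compound concentration giving complete inhibition of bacterial growth. Gemifloxacin, levofloxacin and ciprofloxacin were tested alongside as reference drugs.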

[6] = tested on: Staphylococcus epidermidis; test: Antibacterial activity against methicillin-resistant Staphylococcus epidermidis isolate 12-5; summary of the method: as §2
[7] = tested on: Klebsiella pneumoniae; test: Antibacterial activity against Klebsiella pneumoniae isolate 12-2; summary of the method: as §1
[8] = tested on: Klebsiella pneumoniae; test: Antibacterial activity against extended-spectrum beta-lactamase-producing Klebsiella pneumoniae isolate 12-4; summary of the method: as §1
[9] = tested on: Pseudomonas aeruginosa; test: Antibacterial activity against Pseudomonas aeruginosa isolate 12-1; summary of the method: as §1
[10] = tested on: Staphylococcus aureus; test: Antibacterial activity against methicillin-sensitive Staphylococcus aureus isolate 12-10; summary of the method: as §1
[11] = tested on: Pseudomonas aeruginosa; test: Antibacterial activity against Pseudomonas aeruginosa ATCC 27853; summary of the method: as §1
[12] = tested on: Escherichia coli; test: Antibacterial activity against extended-spectrum beta-lactamase-producing Escherichia coli isolate 12-4; summary of the method: as §1
[13] = tested on: Staphylococcus epidermidis; test: Antibacterial activity against methicillin-sensitive Staphylococcus epidermidis isolate 12-2; summary of the method: as §1
[14] = tested on: Escherichia coli; test: Antibacterial activity against Escherichia coli isolate 12-5; summary of the method: as §1
[15] = tested on: Pseudomonas aeruginosa; test: Antibacterial activity against Pseudomonas aeruginosa isolate 12-2; summary of the method: as §1
[16] = tested on: Escherichia coli; test: Antibacterial activity against Escherichia coli ATCC 25922; summary of the method: as §1
[17] = tested on: Klebsiella pneumoniae; test: Antibacterial activity against extended-spectrum beta-lactamase-producing Klebsiella pneumoniae isolate 12-1; summary of the method: as §1
[18] = tested on: Escherichia coli; test: Antibacterial activity against Escherichia coli isolate 12-1; summary of the method: as §1
[19] = tested on: Staphylococcus aureus; test: Antibacterial activity against methicillin-resistant Staphylococcus aureus isolate 12-3; summary of the method: as §2
[20] = tested on: Klebsiella pneumoniae; test: Antibacterial activity against Klebsiella pneumoniae isolate 12-1; summary of the method: as §1
[21] = tested on: Staphylococcus aureus; test: Antibacterial activity against methicillin-resistant Staphylococcus aureus isolate 12-13; summary of the method: as §2
[22] = tested on: Staphylococcus aureus; test: Antibacterial activity against methicillin-resistant Staphylococcus aureus isolate 12-15; summary of the method: as §2
[23] = tested on: Escherichia coli; test: Antibacterial activity against Escherichia coli isolate 12-4; summary of the method: as §1
[24] = tested on: Staphylococcus epidermidis; test: Antibacterial activity against methicillin-resistant Staphylococcus epidermidis isolate 12-35; summary of the method: as §2
[25] = tested on: Escherichia coli; test: Antibacterial activity against extended-spectrum beta-lactamase-producing Escherichia coli isolate 12-1; summary of the method: as §1
[26] = tested on: Staphylococcus aureus; test: Antibacterial activity against methicillin-sensitive Staphylococcus aureus isolate 12-7; summary of the method: as §1
[27] = tested on: Klebsiella pneumoniae; test: Antibacterial activity against Klebsiella pneumoniae isolate 12-4; summary of the method: as §1
[28] = tested on: Staphylococcus aureus; test: Antibacterial activity against methicillin-sensitive Staphylococcus aureus isolate 12-6; summary of the method: as §1
[29] = tested on: Klebsiella pneumoniae; test: Antibacterial activity against extended-spectrum beta-lactamase-producing Klebsiella pneumoniae isolate 12-2; summary of the method: as §1
[30] = tested on: Escherichia coli; test: Antibacterial activity against extended-spectrum beta-lactamase-producing Escherichia coli isolate 12-2; summary of the method: as §1
[31] = tested on: Staphylococcus epidermidis; test: Antibacterial activity against methicillin-sensitive Staphylococcus epidermidis isolate 12-3; summary of the method: as §1

Row | Structure (SMILES) | MIC [1] [µg/mL] | MIC [2] [µg/mL] | MIC [3] [µg/mL] | MIC [4] [µg/mL] | MIC [5] [µg/mL] | MIC [6] [µg/mL] | MIC [7] [µg/mL] | MIC [8] [µg/mL] | MIC [9] [µg/mL] | MIC [10] [µg/mL] | MIC [11] [µg/mL] | MIC [12] [µg/mL] | MIC [13] [µg/mL] | MIC [14] [µg/mL] | MIC [15] [µg/mL] | MIC [16] [µg/mL] | MIC [17] [µg/mL] | MIC [18] [µg/mL] | MIC [19] [µg/mL] | MIC [20] [µg/mL] | further results
1 | CNC1CCN(c2c(F)cc3c(=O)c(C(=O)O)cn(C4CC4)c3c2F)C/C1=N\OC (stereo not given) | 0.25 (≈ 0.595 µM) | 0.06 (≈ 0.143 µM) | 0.25 (≈ 0.595 µM) | 0.06 (≈ 0.143 µM) | < 0.008 | 0.015 (≈ 0.0357 µM) | 0.5 (≈ 1.19 µM) | 0.5 (≈ 1.19 µM) | 8 (≈ 19 µM) | 0.03 (≈ 0.0714 µM) | 4 (≈ 9.51 µM) | 128 (≈ 304 µM) | 0.5 (≈ 1.19 µM) | > 128 | 8 (≈ 19 µM) | 0.03 (≈ 0.0714 µM) | 8 (≈ 19 µM) | 2 (≈ 4.76 µM) | 0.06 (≈ 0.143 µM) | 0.5 (≈ 1.19 µM) | MIC [21]: 0.06 µg/mL (≈ 0.143 µM); MIC [22]: 0.06 µg/mL (≈ 0.143 µM); MIC [23]: > 128 µg/mL; MIC [24]: 0.015 µg/mL (≈ 0.0357 µM); MIC [25]: > 128 µg/mL; MIC [26]: 0.06 µg/mL (≈ 0.143 µM); MIC [27]: 0.5 µg/mL (≈ 1.19 µM); MIC [28]: 0.03 µg/mL (≈ 0.0714 µM); MIC [29]: 8 µg/mL (≈ 19 µM); MIC [30]: > 128 µg/mL; MIC [31]: 0.25 µg/mL (≈ 0.595 µM)
2 | CNC1CCN(c2c(F)cc3c(=O)c(C(=O)O)cn4c3c2OC[C@@H]4C)C/C1=N\OC (stereo not given in full) | 0.25 (≈ 0.597 µM) | 1 (≈ 2.39 µM) | 0.5 (≈ 1.19 µM) | 1 (≈ 2.39 µM) | < 0.008 | 0.125 (≈ 0.299 µM) | 1 (≈ 2.39 µM) | 0.5 (≈ 1.19 µM) | 8 (≈ 19.1 µM) | 0.25 (≈ 0.597 µM) | 4 (≈ 9.56 µM) | 16 (≈ 38.2 µM) | 2 (≈ 4.78 µM) | 128 (≈ 306 µM) | 8 (≈ 19.1 µM) | 0.25 (≈ 0.597 µM) | 16 (≈ 38.2 µM) | 8 (≈ 19.1 µM) | 1 (≈ 2.39 µM) | 1 (≈ 2.39 µM) | MIC [21]: 1 µg/mL (≈ 2.39 µM); MIC [22]: 1 µg/mL (≈ 2.39 µM); MIC [23]: 128 µg/mL (≈ 306 µM); MIC [24]: 0.125 µg/mL (≈ 0.299 µM); MIC [25]: 128 µg/mL (≈ 306 µM); MIC [26]: 1 µg/mL (≈ 2.39 µM); MIC [27]: 0.5 µg/mL (≈ 1.19 µM); MIC [28]: 0.25 µg/mL (≈ 0.597 µM); MIC [29]: 16 µg/mL (≈ 38.2 µM); MIC [30]: > 128 µg/mL; MIC [31]: 0.5 µg/mL (≈ 1.19 µM)
3 | CO/N=C1\CN(c2nc3c(cc2F)c(=O)c(C(=O)O)cn3C2CC2)CC1CN (stereo not given) [GEMIFLOXACIN] | < 0.008 | 0.25 (≈ 0.642 µM) | 0.06 (≈ 0.154 µM) | 0.25 (≈ 0.642 µM) | 4 (≈ 10.3 µM) | 0.015 (≈ 0.0385 µM) | 0.06 (≈ 0.154 µM) | 2 (≈ 5.14 µM) | 8 (≈ 20.5 µM) | 0.03 (≈ 0.077 µM) | 1 (≈ 2.57 µM) | 2 (≈ 5.14 µM) | 0.25 (≈ 0.642 µM) | 16 (≈ 41.1 µM) | 16 (≈ 41.1 µM) | 0.015 (≈ 0.0385 µM) | 2 (≈ 5.14 µM) | 0.125 (≈ 0.321 µM) | 0.03 (≈ 0.077 µM) | 0.03 (≈ 0.077 µM) | MIC [21]: 0.015 µg/mL (≈ 0.0385 µM); MIC [22]: 0.03 µg/mL (≈ 0.077 µM); MIC [23]: 16 µg/mL (≈ 41.1 µM); MIC [24]: 0.008 µg/mL (≈ 0.0205 µM); MIC [25]: 8 µg/mL (≈ 20.5 µM); MIC [26]: 4 µg/mL (≈ 10.3 µM); MIC [27]: 0.06 µg/mL (≈ 0.154 µM); MIC [28]: 0.03 µg/mL (≈ 0.077 µM); MIC [29]: 2 µg/mL (≈ 5.14 µM); MIC [30]: 16 µg/mL (≈ 41.1 µM); MIC [31]: 0.06 µg/mL (≈ 0.154 µM)
4 | O=C1NC2CCN(c3nc4c(cc3F)c(=O)c(C(=O)O)cn4C3CC3)CC2O1 (stereo not given) | 1 (≈ 2.57 µM) | 2 (≈ 5.15 µM) | 1 (≈ 2.57 µM) | 0.5 (≈ 1.29 µM) | 1 (≈ 2.57 µM) | 0.5 (≈ 1.29 µM) | 2 (≈ 5.15 µM) | 128 (≈ 330 µM) | 16 (≈ 41.2 µM) | 0.5 (≈ 1.29 µM) | 8 (≈ 20.6 µM) | 64 (≈ 165 µM) | 2 (≈ 5.15 µM) | > 128 | 16 (≈ 41.2 µM) | 1 (≈ 2.57 µM) | 128 (≈ 330 µM) | 16 (≈ 41.2 µM) | 2 (≈ 5.15 µM) | 2 (≈ 5.15 µM) | MIC [21]: 2 µg/mL (≈ 5.15 µM); MIC [22]: 2 µg/mL (≈ 5.15 µM); MIC [23]: > 128 µg/mL; MIC [24]: 0.5 µg/mL (≈ 1.29 µM); MIC [25]: > 128 µg/mL; MIC [26]: 128 µg/mL (≈ 330 µM); MIC [27]: 32 µg/mL (≈ 82.4 µM); MIC [28]: 1 µg/mL (≈ 2.57 µM); MIC [29]: > 128 µg/mL; MIC [30]: > 128 µg/mL; MIC [31]: 1 µg/mL (≈ 2.57 µM)
5 | CCn1cc(C(=O)O)c(=O)c2cc(F)c(N3CCC(NC)/C(=N/OC)C3)c(F)c21 (stereo not given) | 0.125 (≈ 0.306 µM) | 1 (≈ 2.45 µM) | 0.5 (≈ 1.22 µM) | 1 (≈ 2.45 µM) | 8 (≈ 19.6 µM) | 0.5 (≈ 1.22 µM) | 4 (≈ 9.79 µM) | 1 (≈ 2.45 µM) | 8 (≈ 19.6 µM) | 0.5 (≈ 1.22 µM) | 8 (≈ 19.6 µM) | 128 (≈ 313 µM) | 16 (≈ 39.2 µM) | > 128 | 8 (≈ 19.6 µM) | 0.5 (≈ 1.22 µM) | 16 (≈ 39.2 µM) | 8 (≈ 19.6 µM) | 1 (≈ 2.45 µM) | 4 (≈ 9.79 µM) | MIC [21]: 1 µg/mL (≈ 2.45 µM); MIC [22]: 1 µg/mL (≈ 2.45 µM); MIC [23]: > 128 µg/mL; MIC [24]: 0.5 µg/mL (≈ 1.22 µM); MIC [25]: > 128 µg/mL; MIC [26]: 1 µg/mL (≈ 2.45 µM); MIC [27]: 1 µg/mL (≈ 2.45 µM); MIC [28]: 0.5 µg/mL (≈ 1.22 µM); MIC [29]: 32 µg/mL (≈ 78.4 µM); MIC [30]: > 128 µg/mL; MIC [31]: 0.5 µg/mL (≈ 1.22 µM)
